Experimental findings from ChEMBL document CHEMBL1150355, “Design and evaluation of a novel series of 2,3-oxidosqualene cyclase inhibitors with low systemic exposure, relationship between pharmacokinetic properties and ocular toxicity” (Bioorg Med Chem, 2008) are described below.

Each structure is given as a SMILES string. Active and inactive are the calls of the source. The rule behind the calls is not given here. A value given as a limit tells only on which side of the number the result lay.

The target of data set [1] is T1, Lanosterol synthase (Homo sapiens) (UniProt P48449).
T1 sequence (whole entry): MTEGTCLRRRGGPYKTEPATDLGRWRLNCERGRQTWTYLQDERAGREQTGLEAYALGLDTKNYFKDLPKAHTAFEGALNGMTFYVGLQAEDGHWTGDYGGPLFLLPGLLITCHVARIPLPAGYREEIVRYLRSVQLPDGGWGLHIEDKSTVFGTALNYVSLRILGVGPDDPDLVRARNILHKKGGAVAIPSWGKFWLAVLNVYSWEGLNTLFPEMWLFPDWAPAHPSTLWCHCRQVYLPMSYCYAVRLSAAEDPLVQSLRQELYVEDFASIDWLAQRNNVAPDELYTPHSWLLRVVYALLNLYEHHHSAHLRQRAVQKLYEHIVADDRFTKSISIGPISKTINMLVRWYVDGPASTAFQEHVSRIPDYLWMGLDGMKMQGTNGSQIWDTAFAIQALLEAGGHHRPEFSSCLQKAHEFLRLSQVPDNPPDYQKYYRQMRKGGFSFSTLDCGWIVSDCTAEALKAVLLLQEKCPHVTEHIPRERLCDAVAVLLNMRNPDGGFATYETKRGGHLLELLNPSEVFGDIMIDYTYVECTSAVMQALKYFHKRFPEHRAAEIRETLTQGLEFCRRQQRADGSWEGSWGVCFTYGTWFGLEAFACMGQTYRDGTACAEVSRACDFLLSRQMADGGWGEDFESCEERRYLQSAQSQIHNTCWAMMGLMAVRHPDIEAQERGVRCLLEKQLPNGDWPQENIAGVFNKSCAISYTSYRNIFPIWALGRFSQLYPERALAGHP
As to the kind of experiment: Inhibition of 2,3-oxidosqualene-lanosterol cyclase at 200 nM. A digest of the protocol: (§1)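 HepG2 cells were incubated 24 h with compound in BME with 10% fetal calf serum, then labelled with [14C]mevalonate (7.4 kBq). Lipids were extracted with heptane/isopropanol and separated by TLC. [14C]cholesterol, MES and DES were identified against standards and quantified by phosphorimaging, scoring cholesterol synthesis inhibition together with MES/DES formation.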

The target in the next data set is T2, Lanosterol synthase (Homo sapiens, UniProt P48449).
T2 sequence (P48449 whole entry): T1 sequence (whole entry)
Put plainly: Inhibition of 2,3-oxidosqualene-lanosterol cyclase. A digest of the protocol:
as §1

Data set [2] is described as follows: Metabolic stability in rat liver microsomes assessed as intrinsic clearance […]. It counts as ADME, Microsome.
In data set [3] the test system is Rattus norvegicus. As to the kind of experiment: Induction of neosynthetized 2,3 mono-epoxysqualene synthesis in OFA rat liver at 2 mg/kg, po after 3 hrs relative to BIBB 515. It is filed as functional. A digest of the protocol: (§2)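 Male OFA rats dosed orally at 2 mg/kg. Sterol synthesis was labelled by ip [14C]mevalonate (370 kBq) for the final hour, giving 3 h or 8 h total exposure. Lens and liver lipids were extracted with isopropanol, separated by TLC, and cholesterol and MES radioactivity quantified by phosphorimaging. Cholesterol inhibition is relative to vehicle-treated rats, and MES as % of BIBB 515-treated rats (100%).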

Data set [4] relates to Rattus norvegicus. As to the kind of experiment: Inhibition of neosynthetized cholesterol synthesis in OFA rat liver at 2 mg/kg, po after 3 hrs. It is filed as functional. A digest of the protocol:
as §2

The subject of data set [5] is Rattus norvegicus. Put plainly: Ocular toxicity in Sprague-Dawley rat assessed as opacification of anterior lens at 30 mg/kg, po administered once daily for 21 days. It counts as organism-based, Lens of camera-type eye. The arrangement: dose 30 mg/kg, route oral. The note with it: in vivo, 504 h. A digest of the protocol:
(§3)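 Sprague–Dawley rats (male and female, n = 3) were dosed orally once daily for 21 days. Anterior lens opacification was scored from 0 to 6 (4 marked, 5 very marked, 6 severe), with histological examination of the eye.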

Data set [6] is described as follows: Biodistribution in OFA rat liver at 1 mg/kg, iv after 2 hrs. It counts as ADME, organism-based. The arrangement: dose 1 mg/kg, route intravenous. The note with it: read-out: Drug uptake. An outline of the steps: (§4)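 OFA rats (n = 10) dosed 1 mg/kg by iv bolus via penis vein in 10% DMA/90% PEG200. Plasma and tissue homogenates in borate buffer 0.1 M pH 11.5 were extracted with ethyl ether and analysed by LC. Plasma AUC was computed over 0–6 h.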

For data set [7], the system named is Rattus norvegicus. As to the kind of experiment: Induction of neosynthetized 2,3 mono-epoxysqualene synthesis in OFA rat lens at 2 mg/kg, po after 3 hrs relative to BIBB 515. It counts as functional, Lens of camera-type eye. A digest of the protocol:
as §2

Data set [8] is described as follows: Biodistribution in OFA rat eyes at 1 mg/kg, iv after 2 hrs. It counts as ADME, organism-based. Also noted: dose 1 mg/kg, route intravenous. The conditions noted are these: eye, read-out: Drug uptake. A digest of the protocol:
as §4

Data set [9] concerns Rattus norvegicus. Put plainly: Inhibition of 2,3-oxidosqualene-lanosterol cyclase in male Sprague-Dawley rat assessed as 2,3 mono-epoxysqualene appearance in liver at 30 mg/kg, po administered once daily for 21 days. It is filed as functional, organism-based. The arrangement: dose 30 mg/kg. An outline of the steps:
(§5)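 Sprague–Dawley rats (3 per sex) were dosed orally once daily for 21 days. On day 21, 3 h after the last dose, rats were sacrificed and hepatic lipids extracted and separated by TLC. MES was visualised with 5% phosphomolybdic acid in isopropanol, and MES mass quantified by densitometry.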

The subject of data set [10] is Rattus norvegicus. Put plainly: Inhibition of 2,3-oxidosqualene-lanosterol cyclase in female Sprague-Dawley rat assessed as 2,3 mono-epoxysqualene appearance in liver at 10 mg/kg, po administered once daily for 21 days. It is filed as functional, organism-based. The arrangement: dose 10 mg/kg. A digest of the protocol:
as §5

The test system of data set [11] is Rattus norvegicus. Put plainly: Induction of neosynthetized 2,3 mono-epoxysqualene synthesis in OFA rat liver at 2 mg/kg, po after 8 hrs relative to BIBB 515. It is filed as functional. A digest of the protocol: as §2
Data set [12] is described as follows: Biodistribution in OFA rat liver at 1 mg/kg, iv after 6 hrs. It is filed as ADME, organism-based. The arrangement: dose 1 mg/kg, route intravenous. The conditions noted are these: read-out: Drug uptake. A digest of the protocol:
as §4

Data set [13] concerns Rattus norvegicus. As to the kind of experiment: Inhibition of neosynthetized cholesterol synthesis in OFA rat lens at 2 mg/kg, po after 3 hrs. It counts as functional. The note with it: Lens of camera-type eye. An outline of the steps:
as §2

The test system of data set [14] is Rattus norvegicus. Put plainly: Inhibition of neosynthetized cholesterol synthesis in OFA rat lens at 2 mg/kg, po after 8 hrs. It is filed as functional. The conditions noted are these: Lens of camera-type eye. An outline of the steps:
as §2

The subject of data set [15] is Rattus norvegicus. As to the kind of experiment: Inhibition of 2,3-oxidosqualene-lanosterol cyclase in female Sprague-Dawley rat assessed as 2,3 mono-epoxysqualene appearance in liver at 30 mg/kg, po administered once daily for 21 days. The arrangement: dose 30 mg/kg. It counts as functional, organism-based. A digest of the protocol: as §5
Data set [16] concerns Rattus norvegicus. Put plainly: Ocular toxicity in Sprague-Dawley rat assessed as opacification of anterior lens at 2 mg/kg, po administered once daily for 21 days. It counts as organism-based, Lens of camera-type eye. Also noted: dose 2 mg/kg, route oral. The conditions noted are these: in vivo, 504 h. A digest of the protocol: as §3
The nature of data set [17]: AUC (0 to 6 hrs) in OFA rat at 1 mg/kg, iv. It counts as ADME, organism-based. Also noted: time < 6 hr, dose 1 mg/kg, route intravenous. The conditions noted are these: plasma. An outline of the steps: as §4
Data set [18] can be described thus: Biodistribution in OFA rat eyes at 1 mg/kg, iv after 6 hrs. It counts as ADME, organism-based. The arrangement: dose 1 mg/kg, route intravenous. The note with it: eye, read-out: Drug uptake. A digest of the protocol:
as §4

Data set [19] relates to Rattus norvegicus. Put plainly: Inhibition of 2,3-oxidosqualene-lanosterol cyclase in male Sprague-Dawley rat assessed as 2,3 mono-epoxysqualene appearance in liver at 2 mg/kg, po administered once daily for 21 days. It is filed as functional, organism-based. The arrangement: dose 2 mg/kg. A digest of the protocol:
as §5

Data set [20] relates to Rattus norvegicus. Put plainly: Inhibition of neosynthetized cholesterol synthesis in OFA rat liver at 2 mg/kg, po after 8 hrs. It is filed as functional. An outline of the steps: as §2
For data set [21], the system named is Rattus norvegicus. Put plainly: Induction of neosynthetized 2,3 mono-epoxysqualene synthesis in OFA rat lens at 2 mg/kg, po after 8 hrs relative to BIBB 515. It is filed as functional, Lens of camera-type eye. A digest of the protocol: as §2
Data set [22] relates to Rattus norvegicus. As to the kind of experiment: Inhibition of 2,3-oxidosqualene-lanosterol cyclase in male Sprague-Dawley rat assessed as 2,3 mono-epoxysqualene appearance in liver at 10 mg/kg, po administered once daily for 21 days. It is filed as functional, organism-based. The arrangement: dose 10 mg/kg. A digest of the protocol: as §5
Data set [23] has as its system Rattus norvegicus. As to the kind of experiment: Inhibition of 2,3-oxidosqualene-lanosterol cyclase in female Sprague-Dawley rat assessed as 2,3 mono-epoxysqualene appearance in liver at 2 mg/kg, po administered once daily for 21 days. It counts as functional, organism-based. The arrangement: dose 2 mg/kg. An outline of the steps: as §5

For the molecule `O=C(c1ccc(Cl)cc1)N1CCN(Cc2ccc(-c3ccn[nH]3)cc2)CC1`, the result in [1] was inactive.

For `O=C(c1ccc(Cl)cc1)N1CCN(Cc2ccc(-n3cccn3)cc2)CC1`, the result in data set [1] was inactive.

The IC50 is the concentration that inhibits the measured activity by half. Low values mean greater potency, high ones weaker potency. `O=S(=O)(NCCc1ccc(-c2ccc(CN3CCCC3)cc2)cc1)c1ccc(Cl)cc1` displayed an IC50 on Lanosterol synthase of 63 nM.

By CLint scaled is commonly meant the capacity of the preparation to metabolise the compound, expressed as a volume cleared per time. The term inhibition in vivo denotes the drop in the measured response relative to a control, in per cent. Low readings indicate a weak effect, high ones a strong effect. With `O=S(=O)(c1ccc(Cl)cc1)N1CCN(Cc2ccc(-c3ccncc3)cc2)CC1`, in [2], the CLint scaled is 1.3 mL/min/g. The molecule further showed an Activity in the data set with Rattus norvegicus [3] of 45%. This molecule also yielded an IC50 at Lanosterol synthase of 13 nM. In addition, the inhibition in vivo at 2 mg/kg in the data set on Rattus norvegicus [4] worked out at 66%.

For orientation: AUC(0-t) means the area under the concentration-time curve up to a stated or last time point. Higher therefore signals high exposure. For `O=C(c1ccc(Cl)cc1)N1CCN(Cc2ccc(-n3ccnc3)cc2)CC1`, the Activity entry was “Toxic” with Rattus norvegicus [5]; 104% in the data set on Rattus norvegicus [7]; “Toxic” in the data set with Rattus norvegicus [9]; “Toxic” in the data set with Rattus norvegicus [10]; 85% with Rattus norvegicus [11]; “Toxic” in the data set on Rattus norvegicus [15]. The Activity with Rattus norvegicus [3] was 156%; in the data set with Rattus norvegicus [16], “Non-toxic”; in the data set on Rattus norvegicus [19], “Non-toxic”; in the data set on Rattus norvegicus [21], 51%; in the data set with Rattus norvegicus [22], “Toxic”; in the data set with Rattus norvegicus [23], “Toxic”. Also, the concentration at 2 h in data set [6] amounted to 2010 ng/g; in data set [8], 65 ng/g. The CLint scaled in data set [2] stood at 0.2 mL/min/g. Besides, the concentration at 6 h in [12] is 660 ng/g; in [18] it was below 10 ng/g. The inhibition in vivo at 2 mg/kg was 76% with Rattus norvegicus [13], 0% in the data set with Rattus norvegicus [14], 85% with Rattus norvegicus [4] and 20% with Rattus norvegicus [20]. In addition, the AUC(0-t) at 6 h in data set [17] is 534 ng·h/mL. Further, the IC50 at Lanosterol synthase came to 32 nM.

In the case of `CN(C)Cc1ccc(CN2CCN(C(=O)c3ccc(Cl)cc3)CC2)cc1`, the IC50 against Lanosterol synthase is 40 nM.

In the case of `O=C(N1CCN(Cc2ccc(-n3ccnc3)cc2)CC1)C(F)(F)F`, the result in data set [1] was inactive.

Turning to `Cn1cc(-c2ccc(CN3CCN(C(=O)c4ccc(Cl)cc4)CC3)cc2)cn1`, the outcome in data set [1] was inactive.

As for `CN1CCN(c2ccc(CN3CCN(S(=O)(=O)c4ccc(Cl)cc4)CC3)cc2)CC1`, the Activity result in the data set on Rattus norvegicus [5] is “Toxic”; with Rattus norvegicus [7], 162%; with Rattus norvegicus [9], “Toxic”; in the data set with Rattus norvegicus [10] it was “Toxic”; in the data set on Rattus norvegicus [11] it was 232%; in the data set on Rattus norvegicus [15], “Toxic”. Besides, the Activity in the data set on Rattus norvegicus [3] was 111%; in the data set with Rattus norvegicus [19], “Toxic”; in the data set with Rattus norvegicus [21] it was 29%; in the data set on Rattus norvegicus [22] it was “Toxic”; in the data set on Rattus norvegicus [23], “Toxic”. The concentration at 2 h in [6] is 6600 ng/g; in data set [8] it was 278 ng/g. Moreover, the CLint scaled in data set [2] amounted to 5.4 mL/min/g. Besides, the figures for the concentration at 6 h in data set [12] and in data set [18] were 3270 ng/g and 123 ng/g, respectively. Besides, the inhibition in vivo at 2 mg/kg is 67% in the data set with Rattus norvegicus [13], 67% in the data set with Rattus norvegicus [14], 75% with Rattus norvegicus [4] and 62% in the data set on Rattus norvegicus [20]. The molecule also returned an AUC(0-t) at 6 h in [17] of 97 ng·h/mL. At Lanosterol synthase, the IC50 is 6 nM.

For the molecule `O=S(=O)(c1ccc(Cl)cc1)N1CCN(Cc2cccc(-c3ccncc3)c2)CC1`, the IC50 against Lanosterol synthase stood at 500 nM.
